ChEMBL document CHEMBL3102702, “Protein kinase and HDAC inhibitors from the endophytic fungus Epicoccum nigrum” (J Nat Prod, 2014)

Molecular target: Focal adhesion kinase 1 (Homo sapiens, UniProt Q05397)
Assay: Inhibition of FAK (unknown origin)
Conditions: not given

Compound	IC50 [nM]
Cc1c(O)c(O)c2c(c1C=O)[C@@H]1O[C@H](O2)c2c(C)c(O)c(O)c(O)c2C1=O (racemic)	420

Molecular target: Protein deacetylase HDAC6 (Homo sapiens, UniProt Q9UBN7)
Assay: Inhibition of recombinant HDAC6 (unknown origin) using Fluor-de-Lys-SIRT1 as substrate by fluorescence assay
Conditions: not given

Protein deacetylase HDAC6, sequence (Q9UBN7 whole entry): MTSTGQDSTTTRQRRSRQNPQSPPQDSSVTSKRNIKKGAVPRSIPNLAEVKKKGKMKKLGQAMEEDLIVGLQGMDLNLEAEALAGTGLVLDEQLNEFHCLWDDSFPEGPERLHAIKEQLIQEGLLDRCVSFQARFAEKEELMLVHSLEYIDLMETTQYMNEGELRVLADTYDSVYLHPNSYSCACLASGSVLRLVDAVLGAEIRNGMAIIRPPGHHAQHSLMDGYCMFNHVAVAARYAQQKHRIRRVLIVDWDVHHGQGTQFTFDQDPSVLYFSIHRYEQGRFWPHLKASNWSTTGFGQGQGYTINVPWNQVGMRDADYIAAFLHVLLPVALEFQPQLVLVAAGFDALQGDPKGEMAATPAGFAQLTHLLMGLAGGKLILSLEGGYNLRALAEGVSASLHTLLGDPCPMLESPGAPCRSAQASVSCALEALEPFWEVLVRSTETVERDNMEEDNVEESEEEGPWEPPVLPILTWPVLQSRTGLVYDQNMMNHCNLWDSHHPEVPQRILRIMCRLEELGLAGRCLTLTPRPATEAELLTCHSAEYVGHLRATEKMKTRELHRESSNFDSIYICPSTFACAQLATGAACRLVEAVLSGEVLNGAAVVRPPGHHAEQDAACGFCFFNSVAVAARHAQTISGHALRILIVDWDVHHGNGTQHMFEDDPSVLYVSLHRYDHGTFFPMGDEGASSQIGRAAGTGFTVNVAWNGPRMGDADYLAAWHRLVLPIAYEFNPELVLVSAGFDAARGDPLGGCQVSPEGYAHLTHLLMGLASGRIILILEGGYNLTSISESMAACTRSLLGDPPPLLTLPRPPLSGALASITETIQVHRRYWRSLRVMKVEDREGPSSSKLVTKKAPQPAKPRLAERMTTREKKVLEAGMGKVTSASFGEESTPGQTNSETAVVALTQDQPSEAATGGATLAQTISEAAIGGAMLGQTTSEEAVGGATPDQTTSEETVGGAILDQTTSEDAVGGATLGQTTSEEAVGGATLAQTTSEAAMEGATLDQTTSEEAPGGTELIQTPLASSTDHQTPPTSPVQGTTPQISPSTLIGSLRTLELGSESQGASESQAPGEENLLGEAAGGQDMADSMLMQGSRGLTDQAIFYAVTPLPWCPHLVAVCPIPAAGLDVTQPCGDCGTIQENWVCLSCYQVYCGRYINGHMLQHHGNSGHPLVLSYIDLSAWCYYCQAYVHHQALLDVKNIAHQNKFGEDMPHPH

Compound	IC50 [nM]
Cc1c(O)c(O)c2c(c1C=O)[C@@H]1O[C@H](O2)c2c(C)c(O)c(O)c(O)c2C1=O (racemic)	4600

Molecular target: ALK tyrosine kinase receptor (Homo sapiens, UniProt Q9UM73)
Sequence (Q9UM73 whole entry): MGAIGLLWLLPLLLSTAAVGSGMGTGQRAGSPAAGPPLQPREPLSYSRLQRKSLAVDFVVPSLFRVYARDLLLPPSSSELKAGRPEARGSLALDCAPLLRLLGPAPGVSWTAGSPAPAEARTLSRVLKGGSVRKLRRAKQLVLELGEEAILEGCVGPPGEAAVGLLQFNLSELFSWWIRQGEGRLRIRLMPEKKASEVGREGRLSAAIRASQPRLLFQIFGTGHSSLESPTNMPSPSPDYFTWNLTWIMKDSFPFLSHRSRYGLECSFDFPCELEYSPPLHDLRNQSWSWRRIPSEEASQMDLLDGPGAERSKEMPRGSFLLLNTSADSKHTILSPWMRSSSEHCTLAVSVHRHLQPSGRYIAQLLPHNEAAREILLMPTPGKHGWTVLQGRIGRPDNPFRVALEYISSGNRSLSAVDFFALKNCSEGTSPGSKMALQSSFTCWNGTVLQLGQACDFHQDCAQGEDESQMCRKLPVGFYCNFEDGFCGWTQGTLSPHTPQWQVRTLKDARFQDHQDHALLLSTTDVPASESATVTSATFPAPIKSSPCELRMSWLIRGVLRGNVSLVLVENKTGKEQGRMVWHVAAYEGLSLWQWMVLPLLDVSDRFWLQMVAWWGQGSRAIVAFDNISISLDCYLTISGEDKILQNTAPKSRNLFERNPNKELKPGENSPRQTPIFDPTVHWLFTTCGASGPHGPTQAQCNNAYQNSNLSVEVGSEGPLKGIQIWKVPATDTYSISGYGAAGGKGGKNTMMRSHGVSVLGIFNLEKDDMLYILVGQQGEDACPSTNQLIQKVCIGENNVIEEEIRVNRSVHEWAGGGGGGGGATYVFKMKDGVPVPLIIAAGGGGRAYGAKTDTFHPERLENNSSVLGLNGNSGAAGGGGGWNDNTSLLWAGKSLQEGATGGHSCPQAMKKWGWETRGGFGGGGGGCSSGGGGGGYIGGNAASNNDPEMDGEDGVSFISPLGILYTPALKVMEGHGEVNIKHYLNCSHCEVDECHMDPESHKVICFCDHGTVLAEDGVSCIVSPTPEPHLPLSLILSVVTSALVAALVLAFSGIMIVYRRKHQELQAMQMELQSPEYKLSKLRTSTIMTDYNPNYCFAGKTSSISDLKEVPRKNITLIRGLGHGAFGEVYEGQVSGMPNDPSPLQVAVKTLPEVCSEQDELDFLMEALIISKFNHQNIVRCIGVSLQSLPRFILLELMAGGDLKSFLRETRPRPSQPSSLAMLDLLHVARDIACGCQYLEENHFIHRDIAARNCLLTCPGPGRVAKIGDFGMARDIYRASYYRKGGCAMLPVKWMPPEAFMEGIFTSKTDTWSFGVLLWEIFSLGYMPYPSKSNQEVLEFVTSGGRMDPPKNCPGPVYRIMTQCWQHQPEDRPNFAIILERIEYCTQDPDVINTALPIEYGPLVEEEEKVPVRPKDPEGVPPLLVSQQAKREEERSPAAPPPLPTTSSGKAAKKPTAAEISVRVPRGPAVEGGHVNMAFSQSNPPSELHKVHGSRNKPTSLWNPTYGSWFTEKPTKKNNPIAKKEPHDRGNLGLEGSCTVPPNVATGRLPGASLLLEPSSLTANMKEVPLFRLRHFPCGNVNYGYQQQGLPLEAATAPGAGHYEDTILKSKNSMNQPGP
Assay: Inhibition of ALK (unknown origin)
Conditions: not given

Compound	IC50 [nM]
Cc1c(O)c(O)c2c(c1C=O)[C@@H]1O[C@H](O2)c2c(C)c(O)c(O)c(O)c2C1=O (racemic)	180

Molecular target: Histone deacetylase
Assay: Inhibition of HDAC in human K562 cell extract using Fluor-de-Lys deacetylase as substrate preincubated for 45 mins measured after 15 mins by fluorescence assay
Format: protein assay
Conditions: not given

Compound	IC50 [nM]
Cc1c(O)c(O)c2c(c1C=O)[C@@H]1O[C@H](O2)c2c(C)c(O)c(O)c(O)c2C1=O (racemic)	9800

Molecular target: Histone deacetylase 1 (Homo sapiens, UniProt Q13547)
Sequence (Q13547 whole entry): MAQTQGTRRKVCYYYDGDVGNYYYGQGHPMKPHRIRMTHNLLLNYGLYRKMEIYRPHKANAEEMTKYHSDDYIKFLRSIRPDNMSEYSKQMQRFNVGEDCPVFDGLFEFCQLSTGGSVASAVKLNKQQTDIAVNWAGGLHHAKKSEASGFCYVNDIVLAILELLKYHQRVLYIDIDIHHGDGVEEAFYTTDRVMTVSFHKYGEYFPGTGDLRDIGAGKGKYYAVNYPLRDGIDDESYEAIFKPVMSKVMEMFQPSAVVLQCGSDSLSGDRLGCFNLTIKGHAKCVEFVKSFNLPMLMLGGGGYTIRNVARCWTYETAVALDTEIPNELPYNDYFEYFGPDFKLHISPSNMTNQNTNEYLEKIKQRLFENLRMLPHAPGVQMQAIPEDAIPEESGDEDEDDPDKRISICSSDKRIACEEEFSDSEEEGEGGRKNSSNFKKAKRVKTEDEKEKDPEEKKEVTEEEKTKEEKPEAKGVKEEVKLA
Assay: Inhibition of recombinant HDAC1 (unknown origin) using Fluor-de-Lys-SIRT1 as substrate by fluorescence assay
Conditions: not given

Compound	IC50 [nM]
Cc1c(O)c(O)c2c(c1C=O)[C@@H]1O[C@H](O2)c2c(C)c(O)c(O)c(O)c2C1=O (racemic)	8600

Molecular target: Histone deacetylase 8 (Homo sapiens, UniProt Q9BY41)
Sequence (Q9BY41 whole entry): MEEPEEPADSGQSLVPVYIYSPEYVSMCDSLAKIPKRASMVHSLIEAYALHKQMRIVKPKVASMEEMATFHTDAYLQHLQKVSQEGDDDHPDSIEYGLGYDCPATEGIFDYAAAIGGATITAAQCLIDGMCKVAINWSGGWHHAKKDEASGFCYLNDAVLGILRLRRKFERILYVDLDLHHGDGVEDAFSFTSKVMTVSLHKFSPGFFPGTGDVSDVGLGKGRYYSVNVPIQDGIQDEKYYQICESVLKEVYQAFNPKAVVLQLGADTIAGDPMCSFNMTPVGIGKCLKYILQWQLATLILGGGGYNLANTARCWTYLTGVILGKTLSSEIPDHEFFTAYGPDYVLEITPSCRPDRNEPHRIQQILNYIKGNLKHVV
Assay: Inhibition of recombinant HDAC8 (unknown origin) using Fluor-de-Lys-HDAC8 as substrate by fluorescence assay
Conditions: not given

Compound	IC50 [nM]
Cc1c(O)c(O)c2c(c1C=O)[C@@H]1O[C@H](O2)c2c(C)c(O)c(O)c(O)c2C1=O (racemic)	1600

Molecular target: Insulin-like growth factor 1 receptor (Homo sapiens, UniProt P08069)
Assay: Inhibition of IGF1R (unknown origin)
Conditions: not given

Compound	IC50 [nM]
Cc1c(O)c(O)c2c(c1C=O)[C@@H]1O[C@H](O2)c2c(C)c(O)c(O)c(O)c2C1=O (racemic)	70

Molecular target: T1, Tyrosine-protein kinase receptor UFO (Homo sapiens, UniProt P30530)
T1 sequence (P30530 whole entry): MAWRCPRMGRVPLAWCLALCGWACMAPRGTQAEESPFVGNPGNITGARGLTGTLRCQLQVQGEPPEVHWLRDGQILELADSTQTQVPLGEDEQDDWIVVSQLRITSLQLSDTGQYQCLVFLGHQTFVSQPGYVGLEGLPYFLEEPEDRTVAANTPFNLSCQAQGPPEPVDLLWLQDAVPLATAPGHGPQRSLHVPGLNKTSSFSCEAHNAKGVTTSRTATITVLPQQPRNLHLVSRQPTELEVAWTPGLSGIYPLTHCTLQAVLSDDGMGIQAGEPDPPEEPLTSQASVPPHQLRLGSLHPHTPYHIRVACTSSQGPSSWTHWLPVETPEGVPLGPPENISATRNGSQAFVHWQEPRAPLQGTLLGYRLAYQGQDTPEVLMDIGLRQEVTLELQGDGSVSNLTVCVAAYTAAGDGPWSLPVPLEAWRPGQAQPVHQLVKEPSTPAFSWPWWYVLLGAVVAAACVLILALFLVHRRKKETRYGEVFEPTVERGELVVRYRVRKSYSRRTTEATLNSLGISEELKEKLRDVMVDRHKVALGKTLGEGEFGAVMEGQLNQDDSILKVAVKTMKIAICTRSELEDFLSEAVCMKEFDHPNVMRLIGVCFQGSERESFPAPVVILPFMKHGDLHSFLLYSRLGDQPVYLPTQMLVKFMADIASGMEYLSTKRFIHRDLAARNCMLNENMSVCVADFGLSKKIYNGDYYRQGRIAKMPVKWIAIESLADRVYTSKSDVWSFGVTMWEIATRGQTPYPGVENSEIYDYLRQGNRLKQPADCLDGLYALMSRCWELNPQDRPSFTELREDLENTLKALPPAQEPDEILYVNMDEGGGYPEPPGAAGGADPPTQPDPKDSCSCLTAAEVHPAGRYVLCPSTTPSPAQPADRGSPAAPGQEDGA
Assay: Inhibition of AXL (unknown origin)
Conditions: not given

Compound	IC50 [nM]
Cc1c(O)c(O)c2c(c1C=O)[C@@H]1O[C@H](O2)c2c(C)c(O)c(O)c(O)c2C1=O (racemic)	160

Molecular target: T2, Serine/threonine-protein kinase Nek2 (Homo sapiens, UniProt P51955)
T2 sequence (P51955 whole entry): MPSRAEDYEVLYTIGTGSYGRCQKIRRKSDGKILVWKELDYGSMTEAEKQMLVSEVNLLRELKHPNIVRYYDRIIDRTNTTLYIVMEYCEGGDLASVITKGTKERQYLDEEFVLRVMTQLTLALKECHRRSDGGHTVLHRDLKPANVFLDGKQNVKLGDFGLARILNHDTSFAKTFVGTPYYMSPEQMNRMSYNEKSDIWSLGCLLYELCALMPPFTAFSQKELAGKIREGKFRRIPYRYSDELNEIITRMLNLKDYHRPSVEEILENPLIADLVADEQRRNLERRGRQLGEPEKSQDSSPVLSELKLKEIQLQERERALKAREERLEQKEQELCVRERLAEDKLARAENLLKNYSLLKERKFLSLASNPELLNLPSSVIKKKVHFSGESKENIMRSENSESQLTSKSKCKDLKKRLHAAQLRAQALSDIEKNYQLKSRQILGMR
Assay: Inhibition of NEK2 (unknown origin)
Conditions: not given

Compound	IC50 [nM]
Cc1c(O)c(O)c2c(c1C=O)[C@@H]1O[C@H](O2)c2c(C)c(O)c(O)c(O)c2C1=O (racemic)	1830

Molecular target: Vascular endothelial growth factor receptor 2 (Homo sapiens, UniProt P35968)
Assay: Inhibition of VEGFR2 (unknown origin)
Conditions: not given

Compound	IC50 [nM]
Cc1c(O)c(O)c2c(c1C=O)[C@@H]1O[C@H](O2)c2c(C)c(O)c(O)c(O)c2C1=O (racemic)	320

Molecular target: RAC-alpha serine/threonine-protein kinase (Homo sapiens, UniProt P31749)
Assay: Inhibition of AKT1 (unknown origin)
Conditions: not given

Compound	IC50 [nM]
Cc1c(O)c(O)c2c(c1C=O)[C@@H]1O[C@H](O2)c2c(C)c(O)c(O)c(O)c2C1=O (racemic)	2150

System: not listed separately
Assay: Antiproliferative activity against human U937 cells assessed as growth inhibition at 5 uM after 72 hrs
Format: functional
Conditions: U-937, 72 h, read-out: GI
Method in brief: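 RAJI and U-937 cells from ATCC, grown in RPMI 1640 with 10% heat-inactivated fetal calf serum and 1% antibiotic–antimycotic at 37 °C, humid 5% CO2. Treated 72 h; DMSO-treated cells as negative control; proliferation measured by a previously described method.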

Compound	inhibition of growth at 5 µM [%]
Cc1c(O)c(O)c2c(c1C=O)[C@@H]1O[C@H](O2)c2c(C)c(O)c(O)c(O)c2C1=O (racemic)	32

Molecular target: Serine/threonine-protein kinase N1 (Homo sapiens, UniProt Q16512)
Sequence (Q16512 whole entry): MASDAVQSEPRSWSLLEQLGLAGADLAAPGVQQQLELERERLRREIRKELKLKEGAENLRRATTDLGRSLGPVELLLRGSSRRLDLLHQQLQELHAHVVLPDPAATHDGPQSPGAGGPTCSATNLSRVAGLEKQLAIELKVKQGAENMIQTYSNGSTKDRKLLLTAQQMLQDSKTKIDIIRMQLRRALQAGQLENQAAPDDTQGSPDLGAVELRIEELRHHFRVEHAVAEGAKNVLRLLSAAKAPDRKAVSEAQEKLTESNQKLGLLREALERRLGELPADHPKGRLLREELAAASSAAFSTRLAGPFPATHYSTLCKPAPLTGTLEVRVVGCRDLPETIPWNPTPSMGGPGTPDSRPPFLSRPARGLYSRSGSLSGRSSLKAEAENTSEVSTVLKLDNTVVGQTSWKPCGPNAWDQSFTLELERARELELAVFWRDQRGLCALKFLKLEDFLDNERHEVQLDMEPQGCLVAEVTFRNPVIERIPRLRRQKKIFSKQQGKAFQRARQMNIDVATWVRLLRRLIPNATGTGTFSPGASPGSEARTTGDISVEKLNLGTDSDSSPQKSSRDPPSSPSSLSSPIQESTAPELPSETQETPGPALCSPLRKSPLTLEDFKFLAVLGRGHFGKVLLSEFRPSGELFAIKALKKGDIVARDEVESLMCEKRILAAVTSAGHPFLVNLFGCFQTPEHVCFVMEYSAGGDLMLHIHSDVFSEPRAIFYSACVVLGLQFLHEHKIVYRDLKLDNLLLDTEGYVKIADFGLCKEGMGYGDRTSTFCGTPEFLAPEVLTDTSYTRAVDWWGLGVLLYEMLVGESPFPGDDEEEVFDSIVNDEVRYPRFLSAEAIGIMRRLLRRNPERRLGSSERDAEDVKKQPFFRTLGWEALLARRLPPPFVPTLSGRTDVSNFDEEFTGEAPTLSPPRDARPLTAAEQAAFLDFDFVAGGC
Assay: Inhibition of PRK1 (unknown origin)
Conditions: not given

Compound	IC50 [nM]
Cc1c(O)c(O)c2c(c1C=O)[C@@H]1O[C@H](O2)c2c(C)c(O)c(O)c(O)c2C1=O (racemic)	4480
